# Measured values taken from ChEMBL document CHEMBL1143745, “Utility of 6-amino-2-thiouracil as a precursor for the synthesis of bioactive pyrimidine derivatives” (2007).
# What was measured:
# Escherichia coli = assay: Antimicrobial activity against Escherichia coli; format: functional
# Procedure, shortened: (§1)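 Disk diffusion. A sterile filter-paper disk saturated with a measured quantity of sample is placed on agar heavily seeded with a spore suspension of the test organism. Bacteria are grown on nutrient agar and fungi on Dox's medium. The diameter of the clear inhibition zone around the disk is taken as the inhibitory measure. Ampicillin is the antibacterial reference and nystatin the antifungal reference.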
# Candida albicans = assay: Antimicrobial activity against Candida albicans; format: functional; procedure, shortened: as §1
# Neisseria gonorrhoeae = assay: Antimicrobial activity against Neisseria gonorrhoeae; format: functional; procedure, shortened: as §1
# Pseudomonas aeruginosa = assay: Antimicrobial activity against Pseudomonas aeruginosa; format: functional; procedure, shortened: as §1
# Bacillus subtilis = assay: Antimicrobial activity against Bacillus subtilis; format: functional; procedure, shortened: as §1
# Staphylococcus aureus = assay: Antimicrobial activity against Staphylococcus aureus; format: functional; procedure, shortened: as §1
# Saccharomyces cerevisiae = assay: Antimicrobial activity against Saccharomyces cerevisiae; format: functional; procedure, shortened: as §1
# Enterococcus faecalis = assay: Antimicrobial activity against Streptococcus faecalis; format: functional; procedure, shortened: as §1
# HepG2 [1] = assay: Cytotoxicity against HEPG2 cells assessed as surviving fraction at 5 ug/ml after 48 hrs by ELISA; format: functional, Homo sapiens
# Procedure, shortened: (§2)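 SRB assay in human liver carcinoma HEPG2 or lung carcinoma H460 cells. Cells are seeded at 10⁴ per well and allowed to attach for 24 h. Compound is added at 0, 1, 2.5, 5 and 10 µg/ml, in triplicate wells per dose, for 48 h continuous exposure at 37 °C in 5% CO₂. Cells are then fixed and stained with sulforhodamine B. Bound dye is recovered in Tris-EDTA and read on an ELISA reader. Surviving fraction is plotted against concentration. Cisplatin is the positive control.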
# HepG2 [2] = assay: Cytotoxicity against HEPG2 cells assessed as surviving fraction at 10 ug/ml after 48 hrs by ELISA; format: functional, Homo sapiens; procedure, shortened: as §2
# HepG2 [3] = assay: Cytotoxicity against HEPG2 cells assessed as surviving fraction at 2.5 ug/ml after 48 hrs by ELISA; format: functional, Homo sapiens; procedure, shortened: as §2
# NCI-H460 [4] = assay: Cytotoxicity against human H460 cells assessed as surviving fraction at 1 ug/ml after 48 hrs by ELISA; format: functional; procedure, shortened: as §2
# NCI-H460 [5] = assay: Cytotoxicity against human H460 cells assessed as surviving fraction at 5 ug/ml after 48 hrs by ELISA; format: functional; procedure, shortened: as §2
# NCI-H460 [6] = assay: Cytotoxicity against human H460 cells assessed as surviving fraction at 2.5 ug/ml after 48 hrs by ELISA; format: functional; procedure, shortened: as §2
# HepG2 [7] = assay: Cytotoxicity against HEPG2 cells assessed as surviving fraction at 1 ug/ml after 48 hrs by ELISA; format: functional, Homo sapiens; procedure, shortened: as §2
# NCI-H460 [8] = assay: Cytotoxicity against human H460 cells assessed as surviving fraction at 10 ug/ml after 48 hrs by ELISA; format: functional; procedure, shortened: as §2
Compound,inhibition zone (IZ) (Escherichia coli) [mm],inhibition zone (IZ) (Candida albicans) [mm],inhibition zone (IZ) (Neisseria gonorrhoeae) [mm],inhibition zone (IZ) (Pseudomonas aeruginosa) [mm],inhibition zone (IZ) (Bacillus subtilis) [mm],inhibition zone (IZ) (Staphylococcus aureus) [mm],inhibition zone (IZ) (Saccharomyces cerevisiae) [mm],inhibition zone (IZ) (Enterococcus faecalis) [mm],Activity (HepG2 [1]),Activity (HepG2 [2]),Activity (HepG2 [3]),Activity (NCI-H460 [4]),Activity (NCI-H460 [5]),Activity (NCI-H460 [6]),Activity (HepG2 [7]),Activity (NCI-H460 [8])
COC(=O)c1c(-c2ccccc2)nc2[nH]c(=S)[nH]c(=O)c2c1C(=O)OC,16,15,15,16,16,16,16,15,–,–,–,–,–,–,–,–
CCOC(=O)c1cc(-c2ccccc2)nc2[nH]c(=S)[nH]c(=O)c12,11,11,12,11,11,11,12,11,–,–,–,–,–,–,–,–
CC1(C)S[C@@H]2[C@H](NC(=O)[C@H](N)c3ccccc3)C(=O)N2[C@H]1C(=O)O [AMPICILLIN],11,–,13,19,18,20,–,30,–,–,–,–,–,–,–,–
CCOC(=O)c1c(-c2ccccc2)nc2[nH]c(=S)[nH]c(=O)c2c1C(=O)OCC,11,12,13,13,12,12,11,12,0.841,0.805,0.914,0.855,0.771,0.827,0.968,0.72
COc1ccc(-c2cc(C(=O)c3cccs3)c3c(=O)[nH]c(=S)[nH]c3n2)cc1,12,12,14,11,11,11,12,12,–,–,–,–,–,–,–,–
COc1ccc(-c2cc(C#N)c3c(=O)[nH]c(=S)[nH]c3n2)cc1,–,–,–,–,–,–,–,–,0.941,0.914,0.968,0.948,0.836,0.897,1.046,0.808
CCOC(=O)c1cc(-c2ccc(OC)cc2)nc2[nH]c(=S)[nH]c(=O)c12,–,–,–,–,–,–,–,–,0.977,0.927,1,0.948,0.776,0.915,1.018,0.646
N#Cc1cc(-c2ccccc2)nc2[nH]c(=S)[nH]c(=O)c12,12,12,12,11,11,11,12,12,–,–,–,–,–,–,–,–
O=C(c1cccs1)c1cc(-c2ccccc2)nc2[nH]c(=S)[nH]c(=O)c12,13,13,13,12,13,12,12,12,0.905,0.85,1.005,0.943,0.808,0.869,1.05,0.641
COC(=O)c1c(-c2ccc(OC)cc2)nc2[nH]c(=S)[nH]c(=O)c2c1C(=O)OC,14,14,14,14,14,15,14,14,0.786,0.709,0.823,0.962,0.808,0.887,0.895,0.743
NYSTATIN,–,12,–,–,–,–,11,–,–,–,–,–,–,–,–,–
COc1ccc(-c2cc(C(=O)c3ccco3)c3c(=O)[nH]c(=S)[nH]c3n2)cc1,11,11,12,11,11,11,12,11,–,–,–,–,–,–,–,–
O=C(c1ccc2ccccc2c1)c1cc(-c2ccccc2)nc2[nH]c(=S)[nH]c(=O)c12,10,10,12,11,10,11,12,11,–,–,–,–,–,–,–,–
